Measurements pooled from the literature.
Compare with care: the assays were run in different laboratories.
Organism: Acinetobacter baumannii
Observed: microbial growth

SMILES | technique | strain | time | MIC
CNC(C)C1CCC(N)C(OC2C(N)CC(N)C(OC3OCC(C)(O)C(NC)C3O)C2O)O1 (stereo not shown) | broth dilution | ATCCBAA1605 | – | > 64 µg/mL
CCCCCCC#Cc1cncc(-c2nnc(SCc3cc([N+](=O)[O-])cc([N+](=O)[O-])c3)n2CCOC2OC(CN)C(O)C2O)c1 (stereo not shown) | broth dilution | ATCC17978 | – | 64 µg/mL
C[C@@H](O)[C@H]1C(=O)N2C(C(=O)O)=C(S[C@@H]3CN[C@H](C(=O)N(C)C)C3)[C@H](C)[C@H]12 | broth dilution | ATCC19606 | – | 0.5 µg/mL
Nc1nc(-c2ccc3nc(-c4cc(C(F)(F)F)cc(C(F)(F)F)c4)[nH]c3c2)c[nH]1 | broth dilution | AB5075 | – | 50 µM
N[C@@H](Cc1c[nH]c2ccc(Cl)cc12)C(=O)O | – | ATCC17978 | 18 h | > 200 µM
[H]/N=C(\N/C(=N/[H])NCCCCCCNC(=N)NC(=N)Nc1ccc(Cl)cc1)Nc1ccc(Cl)cc1 | – | ATCC17978 | – | 8 µM
CCCCCCC#Cc1cncc(-c2nnc(SCc3ccc([N+](=O)[O-])o3)n2CCCN)c1 | broth dilution | ATCC17978 | – | 32 µg/mL
CC1(C)S[C@@H]2[C@H](NC(=O)[C@H](N)c3ccccc3)C(=O)N2[C@H]1C(=O)O | broth dilution | ATCCBAA1605 | – | > 64 µg/mL
CCCCCCC#Cc1cncc(-c2nnc(SCc3cc([N+](=O)[O-])cc([N+](=O)[O-])c3)n2C2CCNCC2)c1 | broth dilution | ATCC17978 | – | 64 µg/mL
CCCCCCCCN=c1ccn(CCCCCCCCCCn2ccc(=NCCCCCCCC)cc2)cc1 | – | ATCC17978 | – | 1 µM
